Data set [1] relates to wild-type (AF) A. ferrooxidans cells. Nature of the data set: Metal recovery from porphyry molybdenite processing concentrate. The data set is classed as cell-based. To be noted: for binding during reactions with process concentrate: data not shown; for efficiency of recovery: diluted acidic wastewater from molybdenite processing, pH 1.6. The gist of the method:
(§1)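 Wild-type *A. ferrooxidans* and strains engineered to (over)express wild-type (AFWP) or mutant (AFMP) ModA/WtpA oxyanion-binding protein (AFE_1498) were each reacted with diluted acidic wastewater from the washing and extraction steps of porphyry molybdenite processing. The wastewater held molybdenum and rhenium as major components, at pH 1.6. Mo and Re recovery efficiency after binding was compared with wild-type cells.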

A further data set has as its system AFMP cells. Described as above. The data set is classed as cell-based, A. ferrooxidans. As to conditions: for binding during reactions with process concentrate: data not shown; for efficiency of recovery: diluted acidic wastewater from molybdenite processing. The procedure, abridged: as §1
Data set [2] deals with wild-type ModA/WtpA protein (AFE_1498). Nature of the data set: Metal binding in vitro by purified protein. On the set-up: species or system A. ferrooxidans. As to conditions: pH 1.8, 1:1 molar ratio. The gist of the method:
(§2)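 Purified polyHis-tagged protein (Ni-NTA resin, then size exclusion chromatography; about 35 kDa on SDS-PAGE). It was incubated 1 h at pH 1.8 with a solution of one oxyanion: molybdate, tungstate, chromate or perrhenate. Binding efficiency was taken after the incubation. Error bars are one standard deviation, and p < 0.05 versus wild-type protein for the same metal.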

Data set [3] deals with mutant (G9C/A166C) ModA/WtpA protein. Nature of the data set: Metal binding in vitro by purified protein. To be noted: pH 1.8, 1:1 molar ratio. The arrangement: species or system A. ferrooxidans. The procedure, abridged: as §2
For data set [4], the system named is wild-type (AF) A. ferrooxidans cells. Format: cell-based. As to conditions: for binding capacity: 1 mM mixed metal solution, pH 1.8.
In data set [5] the test system is AFWP (engineered A. ferrooxidans overexpressing wild-type ModA/WtpA). Nature of the data set: Metal binding by cells in synthetic metal solutions. The data set is classed as cell-based. As to conditions: for binding capacity / fold higher binding capacity compared to wild-type cells: pH 1.8; for binding capacity to other oxyanion metals: Figure S6.
The subject of data set [6] is AFMP (engineered A. ferrooxidans expressing mutant ModA/WtpA). The data set is described as above. Format: cell-based. To be noted: for binding capacity to other oxyanion metals: Figure S6.
The target in data set [7] is wild-type ModA/WtpA protein. Nature of the data set: Quenching of intrinsic tryptophan fluorescence, Langmuir isotherm fit. To be noted: read-out: dissociation constant, pH 1.8. The data set is classed as binding, A. ferrooxidans. The gist of the method: (§3)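 Purified polyHis-tagged protein (Ni-NTA resin, then size exclusion chromatography) at a fixed amount, titrated at pH 1.8 with varying initial concentrations of molybdate, tungstate, chromate or perrhenate. Significance was p < 0.05 versus wild-type protein for the same metal.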

A further data set addresses mutant ModA/WtpA protein. Described as above. The data set is classed as binding, A. ferrooxidans. As to conditions: pH 1.8; for Kd: read-out: dissociation constant, mutant protein. The procedure, abridged: as §3
For data set [8] the following is noted: cited from earlier work.
For the next data set, the system named is AFWP cells. Nature of the data set: Metal recovery from porphyry molybdenite processing concentrate. To be noted: pH 1.6; for efficiency of recovery: diluted acidic wastewater from molybdenite processing. Format: cell-based, A. ferrooxidans. The procedure, abridged:
as §1

Where [9] appears, read: 1 mM mixed metal solution, pH 1.8.
[10] abbreviates: 1 mM pure metal solution, pH 1.8.
Setting [11] is: diluted process concentrate, pH 1.6.

Like-named read-outs stand apart in the source and are kept apart here. Marks after values point to notes of the source that are not given here.

The text below walks through data of paper PMC11350598 (JACS Au, 2024).

The term pKa denotes the negative logarithm of the acid dissociation constant.

On to `[As]` [arsenic], for which the “binding during reactions with process concentrate” value (in [1]; in the data set with AFMP cells) was “nonspecific binding” each time.

With `[Fe+2]` [iron], the results for the “binding efficiency (bound)” value in data set [2] and in data set [3] were 1.7 ± 0.3% and 1.3 ± 0.5%, respectively. The binding capacity in data set [4] (wild-type AF), in data set [5] (1 mM mixed metal solution) and in data set [6] (setting [9]) was 0.04 fg/cell throughout.

Take `[Se]` [selenium]: the “binding during reactions with process concentrate” value (in data set [1]; in the data set on AFMP cells) was “nonspecific binding” in each case.

Turning to `[O]=[Cr](=[O])([O-])[O-]` [chromate], the “binding efficiency (bound)” value in [2] and in data set [3] was “nearly all” in each case. For the same molecule, the Kd in data set [7] amounted to 500 ± 110 nM; at mutant ModA/WtpA protein, 480 ± 70 nM. Further, the binding capacity in data set [4] (wild-type AF) stood at 0.03 fg/cell; in [5] (1 mM mixed metal solution) it was 0.06 fg/cell; in data set [5] (1 mM pure metal solution), 0.6 fg/cell; in data set [6] (setting [9]), 0.07 fg/cell; in data set [6] (setting [10]), 0.6 fg/cell. Also, the “fold higher binding capacity compared to wild-type cells” value in data set [5] (1 mM pure metal solution) and in data set [6] (setting [10]) was 1.3 fold throughout. For the same molecule, the pKa in data set [8] (ref [4],[47]) is 6.5.

For the molecule `[O]=[Re](=[O])(=[O])[O-]` [perrhenate], the entries for the “binding efficiency (bound)” value in data set [2] and in data set [3] were 1.4% and 93%, respectively. In addition, the Kd in data set [7] is 1000 ± 100 nM; on mutant ModA/WtpA protein, 160 ± 30 nM. In addition, the “fold lower Kd (higher affinity) of mutant protein than wild-type protein” value with mutant ModA/WtpA protein was found to be 6 fold. For the same molecule, in data set [6] (setting [9]), the “fold higher binding capacity than wild-type AF and AFWP cells” value came to 2.7 fold. In [6] (setting [10]), this molecule had a binding capacity of 1.3 fg/cell. In addition, in data set [6] (setting [10]), the “fold higher binding capacity compared to AFWP cells” value amounted to 2 fold. Moreover, in [6] (setting [10]), the “fold higher binding capacity compared to wild-type cells” value amounted to 5 fold. The efficiency of recovery is on record as 1.7 ± 0.1% in [1], 1.9 ± 0.2%*^,** with AFWP cells and 5.7 ± 0.1%*^,** in the data set on AFMP cells (pH 1.6). Also, the “fold more recovered than wild-type and AFWP cells” value in the data set with AFMP cells (setting [11]) was 3 fold. In data set [8] (ref [47]), the pKa is −1.25.

For the molecule `[O]=[W](=[O])([O-])[O-]` [tungstate], the “binding efficiency (bound)” value in data set [2] and in [3] was “nearly all” each time. Besides, the Kd is 490 ± 110 nM in data set [7] and 360 ± 60 nM at mutant ModA/WtpA protein. Moreover, the binding capacity in data set [5] (1 mM mixed metal solution) amounted to 0.02 fg/cell; in [5] (1 mM pure metal solution) it was 0.23 fg/cell; in data set [6] (setting [9]) it was 0.04 fg/cell; in data set [6] (setting [10]) it was 0.24 fg/cell. The “fold higher binding capacity compared to wild-type cells” value in data set [5] (1 mM pure metal solution) and in data set [6] (setting [10]) was 2 fold in each case. Besides, the pKa in data set [8] (ref [4],[47]) is recorded as 6.7.

Regarding phosphate, the “binding capacity to other oxyanion metals” value was “did not show significant binding capacity” in data set [4] (wild-type AF, Figure S6); “did not show significant binding capacity” in data set [5]; “did not show significant binding capacity” in data set [6].

For the molecule `O=[As][O-].[Na+]` [arsenite], the “binding capacity to other oxyanion metals” value in data set [4], in data set [5] and in [6] was “did not show significant binding capacity” throughout.

As for `[O]=[Mo](=[O])([O-])[O-]` [molybdate], the “binding efficiency (bound)” value in data set [2] and in data set [3] was “nearly all” in each case. Besides, the Kd in [7] was determined as 320 ± 30 nM; at mutant ModA/WtpA protein, 150 ± 10 nM. Further, the “fold lower Kd (higher affinity) of mutant protein than wild-type protein” value in the data set on mutant ModA/WtpA protein was found to be 2 fold. Further, the binding capacity stood at 3.6 fg/cell in data set [4] (wild-type AF); 5.9 fg/cell in data set [5] (1 mM mixed metal solution); 18 fg/cell in data set [5] (1 mM pure metal solution); 8.4 fg/cell in data set [6] (setting [9]); 18 fg/cell in data set [6] (setting [10]). The “fold higher binding capacity compared to wild-type cells” value in data set [5] (1 mM pure metal solution) and in data set [6] (setting [10]) was 1.4 fold in each case. Further, the efficiency of recovery in data set [1] was found to be 6.0 ± 0.1%; in the data set on AFWP cells, 12 ± 1%; in the data set with AFMP cells (pH 1.6), 12 ± 1%. The “fold more recovered compared to wild-type AF cells” value with AFWP cells (diluted process concentrate) and with AFMP cells (setting [11]) was 2 fold in each case. The pKa in data set [8] (ref [4],[47]) was 3.8.
